Like-named read-outs stand apart in the source and are kept apart here. Values belong to the compound of their own block, whether it stands above or below them.
Assays:
[1] = Ribociclib protein binding in mouse plasma; format: in vitro ADME; details: CD1, mouse
Method in brief: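 The test compound was spiked into CD1 mouse plasma (sodium heparin) at final 500, 1000, 2500 and 5000 ng/ml. Spiked plasma was ultrafiltered through a 10 kDa cut-off device by centrifugation for 30 min at 3600 rpm, 37°C, and the filtrate was stored at −80°C. Fraction unbound was calculated as the filtrate concentration divided by the total plasma concentration.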

[2] = format: in vivo, CD1 nude mice
Method in brief: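 Female CD1 nude mice (n=9) bearing cortical SJ-DIPGx7 allografts received a single oral 100 mg/kg dose (10 mg/ml in 0.5% methyl cellulose). Sampling used a population design with multiple samples per mouse up to 24 h: retro-orbital bleeds and terminal cardiac puncture, into heparin. Plasma was assayed by LC-MS/MS. A one-compartment model with an oral dosing compartment was fitted by nonlinear mixed-effects modelling (NONMEM).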

[3] = Cerebral microdialysis study in non-tumor bearing mice; format: in vivo, CD1 nude mice; details: 100 mg/kg oral
Method in brief: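 After a single oral 100 mg/kg dose, brain ECF was microdialysed with Ringer's after at least 1 h probe equilibration. Plasma was sampled at 0.08, 1.5 and 7 h (some at 24 h). ECF was corrected by in vitro probe recovery at 1 μg/mL, 37°C, 0.5 μL/min. A one-compartment plus ECF compartment model was fitted in NONMEM with plasma parameters fixed.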

[4] = Cerebral microdialysis study in mice bearing SJ-DIPGx7; format: in vivo, CD1 nude mice; details: glioma mice, 100 mg/kg oral
Method in brief: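 Female CD1 nude mice with cortical allografts of 1·10^6 SJ-DIPGx7 cells (n=16); a guide cannula was implanted stereotactically into the cortex. After a single oral 100 mg/kg dose, tumor ECF was microdialysed with Ringer's after at least 1 h probe equilibration, and plasma was sampled at 0.08, 1.5 and 7 h (some at 24 h). ECF values were corrected by per-probe in vitro recovery. Data were fitted in NONMEM with plasma parameters and V3 fixed.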

CDK-cyclin D1 = details: read-out: IC50 for CDK-cyclin D1; no reference given; cited from earlier work
[5] = cited from earlier work
[6] = CF1 mice, 5 minutes after injection, cited from earlier work
[7] = adults at the recommended dose; cited from earlier work
[8] = in vivo, po, 30 mg/kg, cited from earlier work
[9] = Full-plasma PK study, glioma mice, 100 mg/kg oral

- fraction unbound at 30 min [1]: 0.23
- half-life ([2]; CD1 nude, mouse, plasma, po, 100 mg/kg): 4.67 ± 0.64 h
- θCL Clearance, Estimate (%RSE) [2, 9]: 2.78 (1.8) L/hr/kg
- θKa First-order absorption constant, Estimate (%RSE) [2, 9]: 2.75 (5.26) 1/hr
- θVc Volume of central compartment, Estimate (%RSE) [2, 9]: 18.6 (3.87) L/kg
- θCL23 Influx clearance from plasma to ECF compartment, Estimate (%RSE) [3]: 0.124 (26.8) L/hr/kg
- θCL32 Efflux clearance from ECF to plasma compartment, Estimate (%RSE) [3]: 7.78 (8.81) L/hr/kg
- AUC(0-t) ([3]; CD1 nude, mouse, brain ECF, po, 100 mg/kg, Brain/tumor ECF AUC0–24h, n=12, brain ECF): 736 ± 610 ng·h/mL
- AUC(0-t) ([4]; CD1 nude, mouse, tumor ECF, po, 100 mg/kg, Brain/tumor ECF AUC0–24h, n=16, tumor ECF): 433 ± 451 ng·h/mL
- θCL23 Influx clearance from plasma to ECF compartment, Estimate (%RSE) [4]: 0.000000838 (24) L/hr/kg
- θCL32 Efflux clearance from ECF to plasma compartment, Estimate (%RSE) [4]: 0.0000808 (11.5) L/hr/kg
SMILES: CN(C)C(=O)c1cc2cnc(Nc3ccc(N4CCNCC4)cn3)nc2n1C1CCCC1 [ribociclib, Ribociclib]
- IC50 (CDK-cyclin D1): 10 nM
- fraction unbound ([5]; assumed value for phase I comparison): 0.30
- unbound AUC ([5]; phase I study, assuming a fraction unbound of 0.30): ~ 6000 ng/ml*hr

SMILES: CC(=O)c1c(C)c2cnc(Nc3ccc(N4CCNCC4)cn3)nc2n(C2CCCC2)c1=O [palbociclib]
- Kp,uu [6]: 0.01 ± 0.003
- Kp,brain ([6]; dose 0.5 μmole/kg): 0.13 ± 0.04

SMILES: CCN1CCN(Cc2ccc(Nc3ncc(F)c(-c4cc(F)c5nc(C)n(C(C)C)c5c4)n3)nc2)CC1 [abemaciclib]
- plasma AUC [7]: 5520 ng·h/mL
- Kp,brain ([8]; 24 h): 0.21 ± 0.04
- Kp,uu ([8]; 24 h): 0.03 ± 0.01
- plasma AUC [8]: 69,300 ng/ml*hr
